≈ marks a conversion by molar mass, not a printed value.

Assay type in all cases: functional, organism-based
Experiment [1] relates to Plasmodium falciparum. In words: Antimalarial activity against Plasmodium falciparum D6 as reduced [3H]hypoxanthine uptake after 72 hrs.
Experiment [2] relates to Plasmodium falciparum. In words: (§1) In vitro antimalarial activity against Plasmodium falciparum D6 after 72 hrs in SYBR green fluorescence assay. The following applies: D6, 72 h. In a few lines:
(§2)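 P. falciparum D6 or W2 at late-ring/early-trophozoite stage, conditioned 3–4 days in the test medium (TCM, TCMA with Albumax I in place of plasma, FAF folic acid/pABA-free, or FAFA). Cultured 72 h at 37°C (5% CO₂, 5% O₂, N₂) with 11 twofold drug dilutions, 1% parasitemia, 2% hematocrit. SYBR green I lysis buffer added, 1 h at room temperature, RFU read. Plate-edge wells excluded.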

Experiment [3] deals with Plasmodium falciparum. The experiment is described as follows: In vitro antimalarial activity against Plasmodium falciparum D6 after 72 hrs by SYBR green fluorescence assay. Particulars: D6, 72 h. The gist of the method: as §2
The test system of experiment [4] is Plasmodium falciparum. The experiment is described as follows: (§3) In vitro antimalarial activity against Plasmodium falciparum W2 after 72 hrs in SYBR green fluorescence assay. The following applies: W2, 72 h.
Experiment [5] has as its system Plasmodium falciparum. The description is as §1. The following applies: D6, 72 h. The gist of the method:
as §2
This is another data set of the same source.

Experiment [6] relates to Plasmodium falciparum. The experiment is described as follows: Antimalarial activity against Plasmodium falciparum W2 as reduced [3H]hypoxanthine uptake after 72 hrs.
Experiment [7] deals with Plasmodium falciparum. Described as §3. Particulars: W2, 72 h. In a few lines:
as §2
This is another data set of the same source.

The subject of experiment [8] is Plasmodium falciparum. In words: In vitro antimalarial activity against Plasmodium falciparum W2 after 72 hrs by SYBR green fluorescence assay. Particulars: W2, 72 h. In a few lines: as §2
Experiment [9] relates to Plasmodium falciparum. The experiment is described as §1. Particulars: D6, 72 h. The gist of the method:
as §2
The source holds these as a separate data set.

In experiment [10] the test system is Plasmodium falciparum. Described as §3. Particulars: W2, 72 h. The source holds these as a separate data set.

In the case of `C=CC1CN2CC[C@H]1C[C@H]2[C@H](O)c1ccnc2ccc(OC)cc12` (single isomer, unassigned) [QUININE], the IC50 (as a rule, the concentration that gives 50% inhibition) with Plasmodium falciparum [1] turned out to be 5 ng/mL (≈ 0.0154 µM); in the experiment on Plasmodium falciparum [2], 0.0119 µg/mL (≈ 0.0367 µM); with Plasmodium falciparum [3] it was 0.0113 µg/mL (≈ 0.0348 µM); with Plasmodium falciparum [4], 0.162 µg/mL (≈ 0.5 µM); with Plasmodium falciparum [5], 0.0158 µg/mL (≈ 0.0487 µM); with Plasmodium falciparum [6], 0.036 µg/mL (≈ 0.111 µM). The IC50 with Plasmodium falciparum [7] was 0.167 µg/mL (≈ 0.516 µM); with Plasmodium falciparum [8], 0.129 µg/mL (≈ 0.396 µM); in the experiment on Plasmodium falciparum [9], 0.0149 µg/mL (≈ 0.0459 µM).
For `C[C@@H]1CC[C@H]2[C@@H](C)C(=O)O[C@@H]3O[C@@]4(C)CC[C@@H]1[C@]32OO4` [ARTEMISININ], the IC50 in the experiment with Plasmodium falciparum [1] was determined as 2.4 ng/mL (≈ 0.0085 µM); in the experiment with Plasmodium falciparum [2] it was 0.0016 µg/mL (≈ 0.00567 µM); in the experiment on Plasmodium falciparum [4] it was 0.0012 µg/mL (≈ 0.00425 µM); in the experiment with Plasmodium falciparum [5], 0.00125 µg/mL (≈ 0.00443 µM); in the experiment with Plasmodium falciparum [6] it was 0.0017 µg/mL (≈ 0.00602 µM); with Plasmodium falciparum [7], 0.001 µg/mL (≈ 0.00354 µM). The compound also displayed a half-maximal inhibitory concentration (IC50) with Plasmodium falciparum [10] of 0.0011 µg/mL (≈ 0.0039 µM).
For `CC[C@H]1OC(=O)[C@H](C)[C@@H](O[C@H]2C[C@@](C)(OC)[C@@H](O)[C@H](C)O2)[C@H](C)[C@@H](O[C@@H]2O[C@H](C)C[C@H](N(C)C)[C@H]2O)[C@](C)(O)C[C@@H](C)CN(C)[C@H](C)[C@@H](O)[C@]1(C)O` [AZITHROMYCIN], the IC50 in the experiment with Plasmodium falciparum [1] is 3750 ng/mL (≈ 5 µM); in the experiment on Plasmodium falciparum [2], 14.4 µg/mL (≈ 19.2 µM); in the experiment with Plasmodium falciparum [3], 15.3 µg/mL (≈ 20.4 µM); with Plasmodium falciparum [4], 1.85 µg/mL (≈ 2.47 µM); in the experiment with Plasmodium falciparum [5], 10.1 µg/mL (≈ 13.5 µM); with Plasmodium falciparum [6] it was 5.5 µg/mL (≈ 7.34 µM). Also, the half-maximal inhibitory concentration (IC50) came out at 1.62 µg/mL (≈ 2.17 µM) in the experiment on Plasmodium falciparum [7], 2.73 µg/mL (≈ 3.65 µM) with Plasmodium falciparum [8], 10.1 µg/mL (≈ 13.4 µM) in the experiment on Plasmodium falciparum [9] and 4.49 µg/mL (≈ 5.99 µM) with Plasmodium falciparum [10].
On to `Nc1ccc(S(=O)(=O)c2ccc(N)cc2)cc1` [DAPSONE], for which the IC50 amounted to 2.9 ng/mL (≈ 0.0117 µM) in the experiment with Plasmodium falciparum [1]; 0.0102 µg/mL (≈ 0.0411 µM) with Plasmodium falciparum [2]; 0.156 µg/mL (≈ 0.629 µM) in the experiment with Plasmodium falciparum [4]; 0.124 µg/mL (≈ 0.5 µM) in the experiment on Plasmodium falciparum [6]; 0.0031 µg/mL (≈ 0.0125 µM) in the experiment on Plasmodium falciparum [9]; 0.242 µg/mL (≈ 0.973 µM) in the experiment with Plasmodium falciparum [10].
As for `C[C@H]1c2cccc(O)c2C(=O)C2=C(O)[C@]3(O)C(=O)C(C(N)=O)=C(O)[C@@H](N(C)C)[C@@H]3[C@@H](O)[C@@H]21.O` [DOXYCYCLINE], the IC50 is 483 ng/mL with Plasmodium falciparum [1]; 1.85 µg/mL in the experiment with Plasmodium falciparum [2]; 2.37 µg/mL in the experiment with Plasmodium falciparum [3]; 1.86 µg/mL in the experiment with Plasmodium falciparum [4]; 1.18 µg/mL in the experiment on Plasmodium falciparum [5]; 0.814 µg/mL with Plasmodium falciparum [6]. Also, the IC50 with Plasmodium falciparum [7] is 2.41 µg/mL; with Plasmodium falciparum [8], 2.28 µg/mL; in the experiment on Plasmodium falciparum [9] it was 0.857 µg/mL; in the experiment on Plasmodium falciparum [10], 2.13 µg/mL.
Take `O[C@@H](c1cc(C(F)(F)F)nc2c(C(F)(F)F)cccc12)[C@H]1CCCCN1` [MEFLOQUINE]: the IC50 with Plasmodium falciparum [2] turned out to be 0.016 µg/mL (≈ 0.0423 µM); with Plasmodium falciparum [3], 0.0199 µg/mL (≈ 0.0526 µM); with Plasmodium falciparum [4], 0.0174 µg/mL (≈ 0.046 µM); with Plasmodium falciparum [5], 0.0437 µg/mL (≈ 0.116 µM); with Plasmodium falciparum [6] it was 0.0023 µg/mL (≈ 0.00608 µM); with Plasmodium falciparum [7], 0.0162 µg/mL (≈ 0.0428 µM). Further, the IC50 in the experiment with Plasmodium falciparum [8] was found to be 0.0089 µg/mL (≈ 0.0235 µM); in the experiment with Plasmodium falciparum [9], 0.0328 µg/mL (≈ 0.0867 µM); with Plasmodium falciparum [10], 0.0097 µg/mL (≈ 0.0256 µM).
In the case of `CCc1nc(N)nc(N)c1-c1ccc(Cl)cc1` [PYRIMETHAMINE], the concentration for half-maximal inhibition (IC50) with Plasmodium falciparum [1] came out at 0.1 ng/mL (≈ 0.000402 µM); in the experiment on Plasmodium falciparum [2], 0.0004 µg/mL (≈ 0.00161 µM); with Plasmodium falciparum [6], 0.0119 µg/mL (≈ 0.0478 µM); with Plasmodium falciparum [9], 0.0005 µg/mL (≈ 0.00201 µM); in the experiment on Plasmodium falciparum [10], 0.0376 µg/mL (≈ 0.151 µM).
Turning to `COc1ncnc(NS(=O)(=O)c2ccc(N)cc2)c1OC` [SULFADOXINE], the IC50 with Plasmodium falciparum [1] is 16 ng/mL (≈ 0.0516 µM); in the experiment on Plasmodium falciparum [2] it was 0.0024 µg/mL (≈ 0.00773 µM); in the experiment on Plasmodium falciparum [4], 1.64 µg/mL (≈ 5.29 µM); with Plasmodium falciparum [6], 1.11 µg/mL (≈ 3.59 µM); in the experiment with Plasmodium falciparum [9], 0.0105 µg/mL (≈ 0.0338 µM); with Plasmodium falciparum [10], 2.42 µg/mL (≈ 7.79 µM).
